Results from ChEMBL document CHEMBL1938348, “Novel inhibitors of surface layer processing in Clostridium difficile” (Bioorg Med Chem, 2012).
Activity calls are given as the source filed them. The calls are words filed in the database; no cut-off is given here. Where a SMILES comes first, the peptide text is derived from it. The star is where a group is joined. X1 = CCOC(=O)/C=C/[C@H](CO)N*

Key:
Details in all cases: Clostridioides difficile
[1] = target: T1, Cell surface protein (Clostridium difficile (strain 630)) (UniProt Q183M1); assay: Binding affinity to Clostridium difficile 630 cwp84 at lower band by Western blot analysis
T1 sequence (whole entry): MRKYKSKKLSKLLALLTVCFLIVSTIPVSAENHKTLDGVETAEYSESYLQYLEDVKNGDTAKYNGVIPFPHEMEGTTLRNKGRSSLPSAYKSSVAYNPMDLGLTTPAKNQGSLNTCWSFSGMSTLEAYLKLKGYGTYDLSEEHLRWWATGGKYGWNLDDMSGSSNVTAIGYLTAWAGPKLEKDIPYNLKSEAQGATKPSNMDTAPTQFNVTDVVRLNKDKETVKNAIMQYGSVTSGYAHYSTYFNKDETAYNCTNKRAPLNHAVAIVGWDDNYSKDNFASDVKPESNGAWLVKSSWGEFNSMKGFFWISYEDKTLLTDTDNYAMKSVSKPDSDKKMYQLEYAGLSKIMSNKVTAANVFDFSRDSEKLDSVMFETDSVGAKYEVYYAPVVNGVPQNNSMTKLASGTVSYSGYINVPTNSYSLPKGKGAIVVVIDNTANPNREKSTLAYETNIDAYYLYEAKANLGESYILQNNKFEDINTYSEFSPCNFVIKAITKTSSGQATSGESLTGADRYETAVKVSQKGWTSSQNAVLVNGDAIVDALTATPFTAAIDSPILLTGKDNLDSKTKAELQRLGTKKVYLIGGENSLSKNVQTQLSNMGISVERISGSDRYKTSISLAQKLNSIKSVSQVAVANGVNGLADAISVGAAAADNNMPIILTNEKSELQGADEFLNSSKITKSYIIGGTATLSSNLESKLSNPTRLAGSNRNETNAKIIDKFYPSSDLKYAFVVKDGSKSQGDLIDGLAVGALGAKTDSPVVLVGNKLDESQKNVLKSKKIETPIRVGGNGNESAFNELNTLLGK

[2] = target: T2, Precursor of the S-layer proteins (Clostridium difficile (strain 630)) (UniProt Q183M8); assay: Inhibition of Clostridium difficile 630 S-layer processing of slpA at 100 uM by Western blot analysis
T2 sequence (whole entry): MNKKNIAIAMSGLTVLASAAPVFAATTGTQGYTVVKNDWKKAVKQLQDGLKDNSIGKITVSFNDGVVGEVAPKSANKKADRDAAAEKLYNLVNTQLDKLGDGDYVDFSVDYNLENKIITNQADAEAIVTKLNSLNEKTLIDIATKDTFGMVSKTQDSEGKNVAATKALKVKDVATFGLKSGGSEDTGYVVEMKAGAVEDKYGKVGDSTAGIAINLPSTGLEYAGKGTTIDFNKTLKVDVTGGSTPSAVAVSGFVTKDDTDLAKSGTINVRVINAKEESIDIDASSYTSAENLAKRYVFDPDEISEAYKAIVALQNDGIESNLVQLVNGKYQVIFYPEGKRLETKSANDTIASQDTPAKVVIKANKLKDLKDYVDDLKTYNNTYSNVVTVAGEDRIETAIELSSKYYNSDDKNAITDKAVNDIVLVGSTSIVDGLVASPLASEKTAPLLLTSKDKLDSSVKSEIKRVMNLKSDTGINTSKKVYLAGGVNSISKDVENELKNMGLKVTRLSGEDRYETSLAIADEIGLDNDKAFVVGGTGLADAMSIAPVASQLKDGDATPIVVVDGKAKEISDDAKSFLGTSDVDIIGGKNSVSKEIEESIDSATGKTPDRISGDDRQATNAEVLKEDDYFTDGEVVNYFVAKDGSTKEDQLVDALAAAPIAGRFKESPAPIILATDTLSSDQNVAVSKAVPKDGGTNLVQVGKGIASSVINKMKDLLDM
Summary of the method: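 C. difficile strain 630 grown overnight (16 h), anaerobic, 37 °C, in BHI with compound at 100 µM or DMSO vehicle. Surface layer proteins extracted with 0.2 M glycine–HCl pH 2.2 (30 min, room temperature), run on SDS–PAGE and semi-dry blotted to PVDF. Probed with rabbit anti-LMW SLP (1/200,000), then goat anti-rabbit-HRP (1/2000). Chemiluminescence read-out.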

[3] = target: T1, Cell surface protein (Clostridium difficile (strain 630)); assay: Binding affinity to Clostridium difficile 630 higher molecular weight cwp84 by Western blot analysis
[4] = target: T1, Cell surface protein (Clostridium difficile (strain 630)); assay: Binding affinity to Clostridium difficile 630 cwp84 at 74 kDa by Western blot analysis

Row | Activity [1] | inhibition [2] | Activity [3] | Activity [4] | Compound
1 | Active | Active | inactive |  | CCOC(=O)/C=C/[C@H](CO)NC(=O)[C@H](Cc1ccc(O)cc1)NC(=O)[C@H](CCCCNC(=O)CCCC[C@@H]1SC[C@@H]2NC(=O)N[C@@H]21)NC(C)=O
2 |  | inactive |  |  | CCOC(=O)/C=C/C(=O)N[C@@H](CCCNC(=N)N)C(=O)NCCOCCOCCOCCNC(=O)CCCC[C@@H]1SC[C@@H]2NC(=O)N[C@@H]21
3 |  | inactive |  |  | CCOC(=O)/C=C/C(=O)N[C@@H](C)C(=O)NCCOCCOCCOCCNC(=O)CCCC[C@@H]1SC[C@@H]2NC(=O)N[C@@H]21
4 |  | Active |  |  | O=C(CCCC[C@@H]1SC[C@@H]2NC(=O)N[C@@H]21)NCCOCCOCCOCCNC(=O)[C@H](CO)NC(=O)CCl
5 | Active | Active | inactive |  | CCOC(=O)/C=C/[C@H](CO)NC(=O)[C@H](CC(C)C)NC(=O)[C@H](CCCCNC(=O)CCCC[C@@H]1SC[C@@H]2NC(=O)N[C@@H]21)NC(C)=O
6 |  | Active |  |  | N=C(N)NCCC[C@H](NC(=O)CCl)C(=O)NCCOCCOCCOCCNC(=O)CCCC[C@@H]1SC[C@@H]2NC(=O)N[C@@H]21
7 |  | inactive |  |  | CCOC(=O)/C=C/C(=O)N[C@@H](CO)C(=O)NCCOCCOCCOCCNC(=O)CCCC[C@@H]1SC[C@@H]2NC(=O)N[C@@H]21
8 |  | Active | Active | Active | CC(C)C[C@H](NC(=O)CCl)C(=O)N[C@@H](CCCNC(=N)N)C(=O)NCCOCCOCCOCCNC(=O)CCCC[C@@H]1SC[C@@H]2NC(=O)N[C@@H]21
9 |  | inactive |  |  | CCOC(=O)/C=C/C(=O)N[C@@H](CC(C)C)C(=O)N[C@@H](CCCNC(=N)N)C(=O)NCCOCCOCCOCCNC(=O)CCCC[C@@H]1SC[C@@H]2NC(=O)N[C@@H]21
10 |  | Active |  |  | C[C@H](NC(=O)CCl)C(=O)NCCOCCOCCOCCNC(=O)CCCC[C@@H]1SC[C@@H]2NC(=O)N[C@@H]21

Row | Compound | Activity [1] | inhibition [2] | Activity [3] | Activity [4]
11 | CC(C)C[C@H](NC(=O)CF)C(=O)N[C@@H](CCCNC(=N)N)C(=O)NCCOCCOCCOCCNC(=O)CCCC[C@@H]1SC[C@@H]2NC(=O)N[C@@H]21 |  | inactive |  | 
12 | CCOC(=O)/C=C/[C@H](CO)NC(=O)[C@H](CCCCN)NC(=O)[C@@H](NC(=O)[C@H](CCC(=O)O)NC(=O)[C@H](CC(C)C)NC(C)=O)[C@@H](C)O (Ac-LETK-X1) |  | Active |  | 
13 | O=C(CCCC[C@@H]1SC[C@@H]2NC(=O)N[C@@H]21)NCCOCCOCCOCCNC(=O)[C@H](CO)NC(=O)CF |  | inactive |  | 
14 | C[C@H](NC(=O)CF)C(=O)NCCOCCOCCOCCNC(=O)CCCC[C@@H]1SC[C@@H]2NC(=O)N[C@@H]21 |  | inactive |  | 
15 | N=C(N)NCCC[C@H](NC(=O)CF)C(=O)NCCOCCOCCOCCNC(=O)CCCC[C@@H]1SC[C@@H]2NC(=O)N[C@@H]21 |  | inactive |  | 
